Assay results reported in ChEMBL document CHEMBL4184233, “Design and synthesis of novel dasatinib derivatives as inhibitors of leukemia stem cells” (Bioorg Med Chem Lett, 2018).
Activity calls are given as the source filed them. The rule behind the calls is not given here.

Tests used:
[1] = tested on: K562; test: Growth inhibition of human K562 cells; format: functional, cell-based
[2] = tested on: HL-60; test: Growth inhibition of human HL60 cells; format: functional, cell-based
[3] = tested on: KG-1a; test: Growth inhibition of human KG1a cells; format: functional, cell-based
[4] = tested on: MCF7; test: Inhibition of colony formation in human MCF7 cells incubated for 10 days by crystal violet staining based plate cloning test; format: functional, cell-based
Procedure, shortened: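 MCF-7 colony formation assay. Cells received low, middle and high concentrations (0.96/1.90/3.80 μM or 0.68/1.35/2.70 μM, depending on compound) for 10 days. Colony counts were compared with an untreated control group, with significance at P < 0.05 and P < 0.01.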

[5] = tested on: B16-BL6; test: Inhibition of cell migration of mouse B16-BL6 cells at 1.43 uM incubated for 24 to 48 hrs by cell wound scratch assay; format: functional, cell-based
Procedure, shortened: (§1)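 Wound-scratch migration assay in mouse B16BL6 monolayers. Each compound was given at a single concentration for 2 days, and migration was compared with an untreated control group.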

[6] = Toxicity in Kunming mouse assessed as survival rat at 200 mg/kg, po dosed once for 2 weeks; format: organism-based; conditions: in vivo
Procedure, shortened: (§2)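 Single oral dose to mice, then observed for 14 days with survival rate recorded. Doses tested were 200, 500 and 1000 mg/kg. The dasatinib comparator was given at 200 mg/kg only.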

[7] = tested on: Mus musculus; test: Toxicity in Kunming mouse assessed as survival rat at 500 mg/kg, po dosed once for 2 weeks; format: organism-based; conditions: in vivo, 336 h; procedure, shortened: as §2
[8] = tested on: Mus musculus; test: Toxicity in Kunming mouse assessed as survival rat at 1000 mg/kg, po dosed once for 2 weeks; format: organism-based; conditions: in vivo, 336 h; procedure, shortened: as §2
[9] = tested on: KG-1a; test: Potency index, ratio of IC50 for dasatinib to IC50 for test compound for growth inhibition of human KG1a cells; format: functional
[10] = tested on: MCF7; conditions: Homo sapiens, 7.5 uM
[11] = tested on: B16-BL6; conditions: Mus musculus, 8.13 uM
[12] = tested on: B16-BL6; test: Inhibition of cell migration of mouse B16-BL6 cells at 0.82 uM incubated for 24 to 48 hrs by cell wound scratch assay; format: functional, cell-based; procedure, shortened: as §1

| SMILES | IC50 [1] [nM] | IC50 [2] [nM] | IC50 [3] [nM] | also measured |
| --- | --- | --- | --- | --- |
| Cc1nc(Nc2ncc(-c3nnc(-c4c(C)cccc4Cl)o3)s2)cc(N2CCN(CCN)CC2)n1 | 260 | 110 | 680 | – |
| Cc1nc(Nc2ncc(-c3nnc(-c4c(C)cccc4Cl)o3)s2)cc(N2CCN(CCO)CC2)n1 | 230 | 150 | 50 | inhibition [4]: Dose-dependent effect; inhibition [5]: Active; survival at 336 h [6]: 100%; Activity [7]: Non-Toxic; Activity [8]: Non-Toxic; Ratio IC50 [9]: 180 |
| Cc1nc(Nc2ncc(-c3nnc(-c4c(C)cccc4Cl)o3)s2)cc(N2CCN(CCN=C=S)CC2)n1 | 1810 | 1420 | 150 | – |
| Cc1nc(Nc2ncc(C(=O)Nc3c(C)cccc3Cl)s2)cc(N2CCN(CCO)CC2)n1 [DASATINIB] | 0.069 | 0.11 | 8980 | survival at 336 h [6]: 100%; inhibition [10]: Active; inhibition [11]: Active |
| Cc1nc(Nc2ncc(-c3nnc(-c4c(C)cccc4Cl)o3)s2)cc(N2CCN(CCNC(=O)CCl)CC2)n1 | 3060 | 2120 | 9750 | – |
| Cc1nc(Nc2ncc(-c3cn(-c4c(C)cccc4Cl)nn3)s2)cc(N2CCN(CCN=C=S)CC2)n1 | 36.5 | 16.6 | 320 | – |
| C=CC(=O)NCCN1CCN(c2cc(Nc3ncc(-c4nnc(-c5c(C)cccc5Cl)o4)s3)nc(C)n2)CC1 | 150 | 160 | 110 | – |
| Cc1nc(Nc2ncc(-c3cn(-c4c(C)cccc4Cl)nn3)s2)cc(N2CCN(CCO)CC2)n1 | 14.1 | 4.19 | 140 | inhibition [4]: Dose-dependent effect; inhibition [12]: Active; survival at 336 h [6]: 100%; Activity [7]: Non-Toxic; Activity [8]: Non-Toxic |

Further compounds by falling IC50 [1], results first:

| IC50 [1] [nM] | IC50 [2] [nM] | SMILES | IC50 [3] [nM] | also measured |
| --- | --- | --- | --- | --- |
| 17.6 | 9.82 | Cc1nc(Nc2ncc(-c3cn(-c4c(C)cccc4Cl)nn3)s2)cc(N2CCN(CCNC(=O)CCl)CC2)n1 | 450 | – |
| 15.1 | 5.46 | C=CC(=O)NCCN1CCN(c2cc(Nc3ncc(-c4cn(-c5c(C)cccc5Cl)nn4)s3)nc(C)n2)CC1 | 250 | – |
| 11.7 | 4.08 | Cc1nc(Nc2ncc(-c3cn(-c4c(C)cccc4Cl)nn3)s2)cc(N2CCN(CCN)CC2)n1 | 2060 | – |
| 3.77 | 1.07 | Cc1nc(Nc2ncc(C(=O)Nc3c(C)cccc3Cl)s2)cc(N2CCN(CCN=C=S)CC2)n1 | 1960 | – |
| 1.67 | 0.86 | Cc1nc(Nc2ncc(C(=O)Nc3c(C)cccc3Cl)s2)cc(N2CCN(CCNC(=O)CCl)CC2)n1 | 13600 | – |
| 0.72 | 0.25 | Cc1nc(Nc2ncc(C(=O)Nc3c(C)cccc3Cl)s2)cc(N2CCN(CCN)CC2)n1 | 25400 | – |
| 0.039 | 0.26 | C=CC(=O)NCCN1CCN(c2cc(Nc3ncc(C(=O)Nc4c(C)cccc4Cl)s3)nc(C)n2)CC1 | 12900 | – |
